Measured values: ChEMBL document CHEMBL1126975 (J Med Chem, 1993)

Legend:
[1] = molecular target: T1, Amine oxidase [flavin-containing] A (Rattus norvegicus, UniProt P21396); experiment: In Vitro evaluation for the inhibitory activity on rat brain by MAO-A at 100 uM; No Inhibition
T1 sequence (P21396 whole entry): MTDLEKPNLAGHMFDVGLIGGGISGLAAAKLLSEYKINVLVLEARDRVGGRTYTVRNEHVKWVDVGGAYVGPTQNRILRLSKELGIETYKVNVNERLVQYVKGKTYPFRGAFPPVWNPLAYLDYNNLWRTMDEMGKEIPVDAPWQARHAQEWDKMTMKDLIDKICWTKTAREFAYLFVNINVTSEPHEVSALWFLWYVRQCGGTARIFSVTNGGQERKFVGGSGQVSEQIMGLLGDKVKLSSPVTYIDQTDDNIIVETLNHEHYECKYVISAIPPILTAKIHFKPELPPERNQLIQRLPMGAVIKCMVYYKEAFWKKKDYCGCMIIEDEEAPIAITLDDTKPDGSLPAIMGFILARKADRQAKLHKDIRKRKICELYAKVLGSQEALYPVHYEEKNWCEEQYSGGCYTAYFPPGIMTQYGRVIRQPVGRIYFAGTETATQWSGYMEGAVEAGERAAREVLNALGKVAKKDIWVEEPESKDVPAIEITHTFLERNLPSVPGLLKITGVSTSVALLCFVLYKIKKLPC
Outline: (§1)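 Male Sprague-Dawley rat brain crude mitochondrial fraction, 0.195 mg protein/mL. Radiochemical assay at 37 °C, pH 7.4: MAO A with 10 μM [14C]5-HT, MAO B with 5 μM [14C]PEA. Drug preincubated 20 min with enzyme. […] Three experiments in duplicate.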

[2] = molecular target: T2, Amine oxidase [flavin-containing] B (Rattus norvegicus, UniProt P19643); experiment: In vitro inhibitory activity on rat brain MAO-B.
T2 sequence (P19643 whole entry): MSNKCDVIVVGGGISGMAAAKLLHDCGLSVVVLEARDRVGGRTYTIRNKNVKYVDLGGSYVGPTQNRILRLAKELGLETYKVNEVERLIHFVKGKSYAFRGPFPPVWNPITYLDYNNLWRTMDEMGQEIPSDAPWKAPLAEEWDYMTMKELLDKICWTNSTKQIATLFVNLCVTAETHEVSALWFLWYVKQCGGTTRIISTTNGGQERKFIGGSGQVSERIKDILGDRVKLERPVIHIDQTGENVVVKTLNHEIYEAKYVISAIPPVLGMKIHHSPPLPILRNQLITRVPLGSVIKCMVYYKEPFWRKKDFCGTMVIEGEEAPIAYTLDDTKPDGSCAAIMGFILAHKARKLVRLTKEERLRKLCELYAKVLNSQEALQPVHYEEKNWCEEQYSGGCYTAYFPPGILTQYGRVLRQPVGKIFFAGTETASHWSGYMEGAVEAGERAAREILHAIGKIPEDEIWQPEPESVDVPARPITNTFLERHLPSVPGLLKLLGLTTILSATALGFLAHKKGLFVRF
Outline: (§2)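 Radiochemical assay at 37 °C, pH 7.4: MAO A with 10 μM [14C]5-HT, MAO B with 5 μM [14C]PEA. Drug preincubated 20 min with enzyme. Three experiments in duplicate.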

[3] = molecular target: T1, Amine oxidase [flavin-containing] A; experiment: In Vitro evaluation for the inhibitory activity on rat brain by MAO-A at 100 uM; outline: as §1
[4] = molecular target: T2, Amine oxidase [flavin-containing] B; experiment: Ex-Vivo Time course of evaluation for the percentage inhibition of MAO-B for 0.5 hr at single dose 5 mg/kg through oral gavage; assay type: organism-based; parameters: dose 5 mg/kg, route oral
Outline: (§3)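 Fasted male Sprague-Dawley rats (150 g) dosed orally by gavage, drug suspended in Tween 80 plus 0.5% methylcellulose; vehicle controls. The 100 mg/kg arm was dosed daily for 9 days. Four rats per time point; brains frozen and homogenized in 0.1 M phosphate pH 7.4. Assayed at 37 °C with 8 μM [14C]PEA for 1 min; toluene/ethyl acetate extraction. Percent inhibition vs control, mean ± SEM.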

[5] = molecular target: T2, Amine oxidase [flavin-containing] B; experiment: Compound was evaluated for the time-dependence inhibition of MAO-B at 30 minutes pre-incubation periods
Outline: (§4)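 Male Sprague-Dawley rat brain crude mitochondrial fraction, MAO B. Drug preincubated with enzyme at 37 °C for 0, 20, 30 or 60 min, then radiochemical assay with 5 μM [14C]PEA at pH 7.4. IC50 read graphically from 9–12 concentrations; three experiments in duplicate.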

[6] = molecular target: T2, Amine oxidase [flavin-containing] B; experiment: Ex-Vivo percentage inhibition of MAO-B after 24 hr single 5 mg/kg dose by oral gavage; assay type: organism-based; parameters: dose 5 mg/kg, route oral
Outline: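 Ex vivo oral gavage in fasted male Sprague-Dawley rats (Tween 80 / 0.5% methylcellulose), four rats per group. Brain homogenate taken 24 h after dosing. MAO B assayed with 8 μM [14C]PEA, 1 min at 37 °C; percent inhibition vs vehicle control.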

[7] = molecular target: T2, Amine oxidase [flavin-containing] B; experiment: Ex-Vivo Time course of evaluation for the percentage inhibition of MAO-B for 1 hr at single dose 5 mg/kg through oral gavage; assay type: organism-based; parameters: dose 5 mg/kg, route oral; outline: as §3
[8] = molecular target: T2, Amine oxidase [flavin-containing] B; experiment: Ex-Vivo Time course of evaluation for the percentage inhibition of MAO-B for 48 hr at single dose 5 mg/kg through oral gavage; assay type: organism-based; parameters: dose 5 mg/kg, route oral; outline: as §3
[9] = molecular target: T2, Amine oxidase [flavin-containing] B; experiment: Compound was evaluated for the time-dependence inhibition of MAO-B at 0 minute pre-incubation periods; outline: as §4
[10] = molecular target: T1, Amine oxidase [flavin-containing] A; experiment: In vitro inhibitory activity on rat brain by monoamine oxidase A (MAO-A); outline: as §2
[11] = molecular target: T2, Amine oxidase [flavin-containing] B; experiment: Compound was evaluated for the time-dependence inhibition of MAO-B at 60 minutes preincubation periods; outline: as §4
[12] = molecular target: T1, Amine oxidase [flavin-containing] A; experiment: Compound was evaluated for the time-dependence inhibition of MAO-A at 60 minutes of preincubated period. values are same with or without pre-incubation
[13] = molecular target: T2, Amine oxidase [flavin-containing] B; experiment: Compound was evaluated for the time-dependence inhibition of MAO-B at 20 minutes pre-incubation periods; outline: as §4
[14] = Selectivity for B form was estimated by the ratio of IC50 (MAO A) at 60 min to that of (MAO B)
[15] = molecular target: T2, Amine oxidase [flavin-containing] B; experiment: Ex-Vivo Time course of evaluation for the percentage inhibition of MAO-B for 4 hr at single dose 5 mg/kg through oral gavage; assay type: organism-based; parameters: dose 5 mg/kg, route oral; outline: as §3
[16] = molecular target: T2, Amine oxidase [flavin-containing] B; experiment: Ex-Vivo Time course of evaluation for the percentage inhibition of MAO-B for 1 hr at single dose 5 mg/kg through oral gavage (p<0.001); assay type: organism-based; parameters: dose 5 mg/kg, route oral; outline: as §3
[17] = molecular target: T2, Amine oxidase [flavin-containing] B; experiment: Ex-Vivo Time course of evaluation for the percentage inhibition of MAO-B for 4 hr at single dose 5 mg/kg through oral gavage [p<0.05 (Bonferroni''s test)]; assay type: organism-based; parameters: dose 5 mg/kg, route oral; outline: as §3

Structure (SMILES)	IC50 [2]	inhibition at 5 mg/kg [4]	inhibition at 5 mg/kg [6]	IC50 [10]	further results
N#CCCCCn1nc(-c2ccc(OCc3ccccc3)cc2)oc1=O	490 nM	–	–	–	IC50 [1]: Not Active
N#CCCCn1nc(-c2ccc(OCc3ccccc3)cc2)oc1=O	410 nM	–	–	–	IC50 [1]: Not Active
CC(C#N)n1nc(-c2ccc(OCc3ccccc3)cc2)oc1=O (centres undefined)	48000 nM	–	–	–	inhibition at 100 µM [3]: 4%
N#CCCn1nc(-c2ccc(OCc3ccccc3)cc2)oc1=S	4.4 nM	68%	21%	12000 nM	IC50 [5]: 4.7 nM; inhibition at 5 mg/kg [7]: 84%; inhibition at 5 mg/kg [8]: 8%; IC50 [9]: 47 nM; IC50 [11]: 3.7 nM; IC50 [12]: 12000 nM; IC50 [13]: 6.6 nM; Selectivity [14]: 3200; inhibition at 5 mg/kg [15]: 74%
N#CCCn1nc(-c2ccc(OCc3ccc([N+](=O)[O-])cc3)cc2)oc1=S	4300 nM	–	–	2600 nM	–
COc1cccc(COc2ccc(-c3nn(CCC#N)c(=S)o3)cc2)c1	100 nM	–	–	8100 nM	–
N#CCCN1N=C(c2ccc(OCc3ccc([N+](=O)[O-])cc3)cc2)OCC1=O	300 nM	–	–	2000 nM	–
N#CCCn1nc(-c2ccc(OCc3ccccc3)cc2)sc1=S	16 nM	27%	8%	160000 nM	inhibition at 5 mg/kg [7]: 18%; inhibition at 5 mg/kg [8]: 10%; inhibition at 5 mg/kg [15]: 8%
N#CCCN1N=C(c2ccc(OCc3ccccc3)cc2)OCC1=O	18 nM	21%	23%	160000 nM	inhibition at 5 mg/kg [7]: 31%; inhibition at 5 mg/kg [8]: 16%; inhibition at 5 mg/kg [15]: 22%
N#CCCN1N=C(c2ccc(OCc3cccc(Cl)c3)cc2)OCC1=O	13 nM	–	–	13000 nM	–
COc1ccc(COc2ccc(-c3nn(CCC#N)c(=O)o3)cc2)cc1	27 nM	–	–	16000 nM	–
COc1ccc(COc2ccc(C3=NN(CCC#N)C(=O)CO3)cc2)cc1	88 nM	–	–	45000 nM	–
COc1cccc(COc2ccc(C3=NN(CCC#N)C(=O)CO3)cc2)c1	68 nM	–	–	32000 nM	–
N#CCn1nc(-c2ccc(OCc3ccccc3)cc2)oc1=O	60 nM	–	–	–	IC50 [1]: Not Active
O=c1oc(-c2ccc(OCc3ccccc3)cc2)nn1CCO	3.7 nM	65%	8%	140000 nM	IC50 [5]: 4.4 nM; inhibition at 5 mg/kg [7]: 82%; IC50 [9]: 33 nM; IC50 [11]: 4.6 nM; IC50 [12]: 140000 nM; IC50 [13]: 4.6 nM; Selectivity [14]: 30400; inhibition at 5 mg/kg [15]: 70%
Cc1ccc(COc2ccc(-c3nn(CCC#N)c(=O)o3)cc2)cc1	15 nM	9%	-3%	25000 nM	inhibition at 5 mg/kg [16]: 22%; inhibition at 5 mg/kg [8]: 1%; inhibition at 5 mg/kg [17]: 14%
N#CCCn1nc(-c2ccc(OCc3ccc(Cl)cc3)cc2)oc1=S	690 nM	–	–	2700 nM	–
Cc1ccc(COc2ccc(-c3nn(CCC#N)c(=S)o3)cc2)cc1	400 nM	–	–	10000 nM	–
Cc1cccc(COc2ccc(-c3nn(CCC#N)c(=S)o3)cc2)c1	66 nM	–	–	14000 nM	–
N#CCCn1nc(-c2ccc(OCc3ccccc3)cc2)sc1=O	8 nM	44%	15%	45000 nM	inhibition at 5 mg/kg [7]: 52%; inhibition at 5 mg/kg [8]: 9%; inhibition at 5 mg/kg [15]: 45%
N#CCCN1N=C(c2ccc(OCc3ccccc3)cc2)OCC1=S	140 nM	12%	-4%	25000 nM	inhibition at 5 mg/kg [7]: 3%; inhibition at 5 mg/kg [8]: 9%; inhibition at 5 mg/kg [15]: 5%
Cc1ccc(COc2ccc(C3=NN(CCC#N)C(=O)CO3)cc2)cc1	320 nM	–	–	250000 nM	–
N#CCCN1N=C(c2ccc(OCc3ccc(Cl)cc3)cc2)OCC1=O	100 nM	–	–	3400 nM	–
COc1ccc(COc2ccc(-c3nn(CCC#N)c(=S)o3)cc2)cc1	910 nM	–	–	4800 nM	–
N#CCCn1nc(-c2ccc(OCc3cccc(Cl)c3)cc2)oc1=S	160 nM	–	–	11000 nM	–
N#CCCn1nc(-c2ccc(OCc3cccc(Cl)c3)cc2)oc1=O	12 nM	1%	-7%	7400 nM	inhibition at 5 mg/kg [16]: 36%; inhibition at 5 mg/kg [8]: 4%; inhibition at 5 mg/kg [17]: 29%
Cc1cccc(COc2ccc(-c3nn(CCC#N)c(=O)o3)cc2)c1	8 nM	6%	-3%	20000 nM	inhibition at 5 mg/kg [7]: 16%; inhibition at 5 mg/kg [8]: -3%; inhibition at 5 mg/kg [15]: 15%
Cc1cccc(COc2ccc(C3=NN(CCC#N)C(=O)CO3)cc2)c1	31 nM	–	–	40000 nM	–
N#CCCn1nc(-c2ccc(OCc3ccc([N+](=O)[O-])cc3)cc2)oc1=O	5500 nM	–	–	11000 nM	–
